Data published in ChEMBL document CHEMBL4024789, “Neutral Porphyrin Derivative Exerts Anticancer Activity by Targeting Cellular Topoisomerase I (Top1) and Promotes Apoptotic Cell Death without Stabilizing Top1-DNA Cleavage Complexes” (J Med Chem, 2018).
Activity calls are given as the source filed them. The calls are words filed in the database; no cut-off is given here.

Legend:
DNA topoisomerase 1 [1] = molecular target: T1, DNA topoisomerase 1 (Homo sapiens, UniProt P11387); experiment: Inhibition of recombinant human topoisomerase-1 expressed in baculovirus infected sf9 cells using supercoiled pBS SK(+) DNA as substrate after 15 mins by ethidium bromide staining based agarose gel electrophoresis method
T1 sequence (P11387 whole entry): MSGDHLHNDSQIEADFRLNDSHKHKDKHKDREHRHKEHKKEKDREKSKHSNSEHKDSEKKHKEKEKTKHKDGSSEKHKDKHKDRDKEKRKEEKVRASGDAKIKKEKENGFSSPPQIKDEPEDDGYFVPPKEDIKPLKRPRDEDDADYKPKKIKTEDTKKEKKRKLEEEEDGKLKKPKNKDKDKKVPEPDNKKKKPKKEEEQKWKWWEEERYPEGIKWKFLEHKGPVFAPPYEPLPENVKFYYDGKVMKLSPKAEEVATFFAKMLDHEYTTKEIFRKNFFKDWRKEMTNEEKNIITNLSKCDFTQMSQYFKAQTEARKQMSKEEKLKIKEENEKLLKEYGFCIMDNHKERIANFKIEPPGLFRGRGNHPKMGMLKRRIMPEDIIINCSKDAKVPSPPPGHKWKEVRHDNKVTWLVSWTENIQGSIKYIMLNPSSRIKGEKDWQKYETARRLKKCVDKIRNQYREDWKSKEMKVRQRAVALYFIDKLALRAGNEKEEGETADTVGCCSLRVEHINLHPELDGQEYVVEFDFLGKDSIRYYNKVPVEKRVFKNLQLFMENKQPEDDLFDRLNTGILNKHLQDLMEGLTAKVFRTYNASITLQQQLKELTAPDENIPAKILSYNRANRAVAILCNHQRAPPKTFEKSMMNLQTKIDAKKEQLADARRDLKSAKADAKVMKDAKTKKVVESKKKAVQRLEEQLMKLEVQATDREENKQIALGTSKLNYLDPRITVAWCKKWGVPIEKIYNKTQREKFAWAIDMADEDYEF
Method in brief: (§1)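 Relaxation assay: 90 fmol supercoiled pBS (SK+) DNA with 30 fmol recombinant Top1 (Sf-9/baculovirus). Compound either preincubated with Top1 for 5 min before DNA addition, or added simultaneously with DNA; then 37 °C for 15 min. Vehicle 2% DMSO. Read on 1% agarose gel. EC50 from mean ± SD of three experiments.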

DNA topoisomerase 1 [2] = molecular target: T1, DNA topoisomerase 1; experiment: Inhibition of recombinant human topoisomerase-1 expressed in baculovirus infected sf9 cells using supercoiled pBS SK(+) DNA as substrate preincubated for 5 mins followed by substrate addition measured after 15 mins by ethidium bromide staining based agarose gel electrophoresis method; method in brief: as §1
Bacteria [3] = experiment: Induction of relaxed pBluescript SK(+) DNA intercalation (unknown origin) assessed as negative supercoiling at 300 uM after 15 mins by agarose gel electrophoresis method
Method in brief: (§2)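 Top1 unwinding assay: excess Top1 first relaxes 50 fmol supercoiled pBS (SK+) DNA, then the relaxed DNA is incubated with compound at 50, 100 or 300 μM (m-AMSA and etoposide as references). Negative supercoiling read on agarose gel.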

Bacteria [4] = experiment: Induction of relaxed pBluescript SK(+) DNA intercalation (unknown origin) assessed as negative supercoiling at 50 uM after 15 mins by agarose gel electrophoresis method; method in brief: as §2

| EC50 (DNA topoisomerase 1 [1]) | EC50 (DNA topoisomerase 1 [2]) | Activity (Bacteria [3]) | Activity (Bacteria [4]) | SMILES |
| --- | --- | --- | --- | --- |
| > 50 µM | > 50 µM |  |  | C1=Cc2nc1c(-c1ccccc1)c1ccc([nH]1)c(-c1ccccc1)c1nc(c(-c3ccccc3)c3ccc([nH]3)c2-c2ccccc2)C=C1 |
| > 50 µM | > 50 µM |  |  | Brc1ccc(-c2c3nc(c(-c4ccc(-c5ccncc5)cc4)c4ccc([nH]4)c(-c4ccc(Br)cc4)c4nc(c(-c5ccc(-c6ccncc6)cc5)c5ccc2[nH]5)C=C4)C=C3)cc1 |
|  |  | inactive |  | COc1cc([C@@H]2c3cc4c(cc3[C@@H](O[C@@H]3O[C@@H]5CO[C@@H](C)O[C@H]5[C@H](O)[C@H]3O)[C@H]3COC(=O)[C@H]23)OCO4)cc(OC)c1O |
| > 50 µM | > 50 µM |  |  | C1=Cc2nc1c(-c1ccncc1)c1ccc([nH]1)c(-c1ccncc1)c1nc(c(-c3ccncc3)c3ccc([nH]3)c2-c2ccncc2)C=C1 |
| > 50 µM | > 50 µM |  |  | Brc1ccc(-c2c3nc(c(-c4ccncc4)c4ccc([nH]4)c(-c4ccc(Br)cc4)c4nc(c(-c5ccncc5)c5ccc2[nH]5)C=C4)C=C3)cc1 |
| 2.02 µM | 0.563 µM |  |  | O=C(O)c1ccc(-c2c3nc(c(-c4ccc(C(=O)O)cc4)c4ccc([nH]4)c(-c4ccc(C(=O)O)cc4)c4nc(c(-c5ccc(C(=O)O)cc5)c5ccc2[nH]5)C=C4)C=C3)cc1 |
| 1.97 µM | 1.23 µM |  |  | CN(C)c1ccc(-c2c3nc(c(-c4ccc(N(C)C)cc4)c4ccc([nH]4)c(-c4ccc(N(C)C)cc4)c4nc(c(-c5ccc(C(=O)O)cc5)c5ccc2[nH]5)C=C4)C=C3)cc1 |
| > 50 µM | > 50 µM |  |  | Brc1ccc(-c2c3nc(c(-c4ccc(Br)cc4)c4ccc([nH]4)c(-c4ccncc4)c4nc(c(-c5ccncc5)c5ccc2[nH]5)C=C4)C=C3)cc1 |
| 82.8 µM | 63.4 µM |  |  | Nc1ccc(-c2ccc(-c3c4nc(c(-c5ccc(-c6ccc(N)cc6)cc5)c5ccc([nH]5)c(-c5ccncc5)c5nc(c(-c6ccncc6)c6ccc3[nH]6)C=C5)C=C4)cc2)cc1 |
| > 50 µM | > 50 µM |  |  | Brc1ccc(-c2c3nc(c(-c4ccncc4)c4ccc([nH]4)c(-c4ccncc4)c4nc(c(-c5ccncc5)c5ccc2[nH]5)C=C4)C=C3)cc1 |
|  |  |  | Active | COc1cc(NS(C)(=O)=O)ccc1Nc1c2ccccc2nc2ccccc12 |
